Laboratory results taken from ChEMBL document CHEMBL1126562, “(1-Butyl-4-piperidinyl)methyl 8-amino-7-chloro-1,4-benzodioxane-5-carboxylate hydrochloride: a highly potent and selective 5-HT4 receptor antagonist derived from metoclopramide” (J Med Chem, 1993).

Tests used:
[1] = biological target: 5-hydroxytryptamine receptor 4 (Cavia porcellus, UniProt O70528); test: Inhibition of 5-HT-evoked 5-HT4 receptor-mediated contractions in the guinea pig distal colon longitudinal muscle myenteric plexus (LMMP); format: functional
Chain of 5-hydroxytryptamine receptor 4 (O70528 whole entry): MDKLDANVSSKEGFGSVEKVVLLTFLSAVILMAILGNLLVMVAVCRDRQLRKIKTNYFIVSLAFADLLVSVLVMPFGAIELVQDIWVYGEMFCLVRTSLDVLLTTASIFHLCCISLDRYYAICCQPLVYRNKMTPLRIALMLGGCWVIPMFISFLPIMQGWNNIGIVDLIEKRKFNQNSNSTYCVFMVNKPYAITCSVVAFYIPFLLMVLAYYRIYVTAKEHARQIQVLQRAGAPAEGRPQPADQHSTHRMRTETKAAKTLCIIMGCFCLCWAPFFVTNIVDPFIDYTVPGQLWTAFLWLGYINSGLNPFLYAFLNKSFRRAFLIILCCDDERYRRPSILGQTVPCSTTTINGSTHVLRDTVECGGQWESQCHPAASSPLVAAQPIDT

[2] = biological target: 5-hydroxytryptamine receptor 1E (Homo sapiens, UniProt P28566); test: Tested for binding affinity towards cloned human 5-hydroxytryptamine 1E receptor using [3H]5-HT as radioligand
Chain of 5-hydroxytryptamine receptor 1E (P28566 whole entry): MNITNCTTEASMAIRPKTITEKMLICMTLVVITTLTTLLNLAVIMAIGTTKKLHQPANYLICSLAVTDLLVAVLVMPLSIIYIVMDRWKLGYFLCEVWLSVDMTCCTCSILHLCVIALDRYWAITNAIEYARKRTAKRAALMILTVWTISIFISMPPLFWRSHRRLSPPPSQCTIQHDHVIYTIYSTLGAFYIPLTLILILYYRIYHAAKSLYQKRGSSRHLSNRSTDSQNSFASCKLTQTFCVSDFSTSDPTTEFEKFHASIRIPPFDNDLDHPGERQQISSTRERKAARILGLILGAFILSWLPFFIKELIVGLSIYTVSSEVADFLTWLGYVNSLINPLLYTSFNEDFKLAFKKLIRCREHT
Outline: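 Radioligand binding on the cloned human 5-HT1E receptor, labelled with [³H]-5-HT.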

[3] = biological target: T1, 5-hydroxytryptamine receptor 1A (Mus musculus, UniProt Q64264); test: Tested against 5-hydroxytryptamine 1A receptor
T1 sequence (Q64264 whole entry): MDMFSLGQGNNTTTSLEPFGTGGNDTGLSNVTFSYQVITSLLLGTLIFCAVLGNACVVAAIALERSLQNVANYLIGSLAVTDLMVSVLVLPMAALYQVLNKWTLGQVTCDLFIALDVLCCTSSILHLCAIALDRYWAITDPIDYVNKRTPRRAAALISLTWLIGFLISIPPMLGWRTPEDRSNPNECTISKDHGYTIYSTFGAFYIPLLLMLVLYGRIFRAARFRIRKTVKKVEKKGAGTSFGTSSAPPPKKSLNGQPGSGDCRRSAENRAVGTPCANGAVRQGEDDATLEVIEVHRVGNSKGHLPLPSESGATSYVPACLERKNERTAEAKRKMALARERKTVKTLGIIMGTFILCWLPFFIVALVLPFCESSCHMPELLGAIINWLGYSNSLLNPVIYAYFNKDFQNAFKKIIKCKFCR

[4] = biological target: 5-hydroxytryptamine receptor 2A (Homo sapiens, UniProt P28223); test: Tested against 5-hydroxytryptamine 2A receptor
Chain of 5-hydroxytryptamine receptor 2A (P28223 whole entry): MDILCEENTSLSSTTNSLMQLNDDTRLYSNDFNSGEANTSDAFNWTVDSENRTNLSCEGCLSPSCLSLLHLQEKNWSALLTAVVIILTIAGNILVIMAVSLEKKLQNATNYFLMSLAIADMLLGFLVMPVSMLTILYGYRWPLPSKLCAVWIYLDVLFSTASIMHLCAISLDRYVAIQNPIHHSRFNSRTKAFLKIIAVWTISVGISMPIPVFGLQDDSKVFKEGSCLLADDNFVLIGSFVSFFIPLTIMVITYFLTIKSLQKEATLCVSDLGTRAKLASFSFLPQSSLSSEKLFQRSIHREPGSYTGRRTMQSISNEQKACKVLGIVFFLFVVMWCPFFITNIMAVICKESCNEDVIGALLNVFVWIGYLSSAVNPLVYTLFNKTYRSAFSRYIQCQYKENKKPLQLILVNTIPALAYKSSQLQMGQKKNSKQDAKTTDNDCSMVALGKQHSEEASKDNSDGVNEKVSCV

[5] = biological target: 5-hydroxytryptamine receptor 1D (Homo sapiens, UniProt P28221); test: Tested against 5-hydroxytryptamine 1D receptor
Chain of 5-hydroxytryptamine receptor 1D (P28221 whole entry): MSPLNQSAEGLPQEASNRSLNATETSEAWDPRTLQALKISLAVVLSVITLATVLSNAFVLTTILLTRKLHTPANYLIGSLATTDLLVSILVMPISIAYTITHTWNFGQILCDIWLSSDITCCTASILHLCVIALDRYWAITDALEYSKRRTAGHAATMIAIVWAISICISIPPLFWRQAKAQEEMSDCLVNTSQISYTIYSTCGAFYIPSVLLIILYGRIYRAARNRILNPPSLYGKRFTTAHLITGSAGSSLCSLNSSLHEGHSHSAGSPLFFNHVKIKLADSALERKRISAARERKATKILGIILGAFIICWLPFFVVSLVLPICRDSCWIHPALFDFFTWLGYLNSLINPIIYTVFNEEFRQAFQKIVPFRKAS

[6] = biological target: Serotonin 3 (5-HT3) receptor; test: Tested against 5-hydroxytryptamine 3 receptor in experiment 1; format: protein-complex assay
[7] = biological target: Serotonin 3 (5-HT3) receptor; test: Tested against 5-hydroxytryptamine 3 receptor in experiment 2; format: protein-complex assay
[8] = biological target: T2, 5-hydroxytryptamine receptor 2C (Homo sapiens, UniProt P28335); test: Tested agains t5-hydroxytryptamine 2C receptor in experiment 1
T2 sequence (P28335 whole entry): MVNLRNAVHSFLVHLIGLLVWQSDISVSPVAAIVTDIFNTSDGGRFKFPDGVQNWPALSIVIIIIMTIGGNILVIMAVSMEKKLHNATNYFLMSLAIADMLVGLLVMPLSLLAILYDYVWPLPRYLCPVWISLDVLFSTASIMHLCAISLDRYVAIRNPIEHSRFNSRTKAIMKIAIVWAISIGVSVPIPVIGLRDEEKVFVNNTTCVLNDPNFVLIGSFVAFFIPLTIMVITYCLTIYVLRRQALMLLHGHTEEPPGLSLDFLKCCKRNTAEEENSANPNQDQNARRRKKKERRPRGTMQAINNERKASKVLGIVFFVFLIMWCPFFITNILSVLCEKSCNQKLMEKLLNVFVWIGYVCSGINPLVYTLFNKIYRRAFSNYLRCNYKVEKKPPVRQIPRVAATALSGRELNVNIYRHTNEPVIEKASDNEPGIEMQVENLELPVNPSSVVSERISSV

[9] = biological target: T2, 5-hydroxytryptamine receptor 2C; test: Tested against 5-hydroxytryptamine 2C receptor in experiment 2
[10] = Partition coefficient (logP); format: physicochemical; details: octanol/water
[11] = Concentration-dependent rightward shift of the 5-HT curve yielding an apparent pA2; format: ADME
[12] = Acid dissociation constant was determined; format: ADME
[13] = biological target: T3, Alpha-2A adrenergic receptor (Homo sapiens, UniProt P08913); test: Tested against adrenergic alpha-2 receptor
T3 sequence (P08913 whole entry): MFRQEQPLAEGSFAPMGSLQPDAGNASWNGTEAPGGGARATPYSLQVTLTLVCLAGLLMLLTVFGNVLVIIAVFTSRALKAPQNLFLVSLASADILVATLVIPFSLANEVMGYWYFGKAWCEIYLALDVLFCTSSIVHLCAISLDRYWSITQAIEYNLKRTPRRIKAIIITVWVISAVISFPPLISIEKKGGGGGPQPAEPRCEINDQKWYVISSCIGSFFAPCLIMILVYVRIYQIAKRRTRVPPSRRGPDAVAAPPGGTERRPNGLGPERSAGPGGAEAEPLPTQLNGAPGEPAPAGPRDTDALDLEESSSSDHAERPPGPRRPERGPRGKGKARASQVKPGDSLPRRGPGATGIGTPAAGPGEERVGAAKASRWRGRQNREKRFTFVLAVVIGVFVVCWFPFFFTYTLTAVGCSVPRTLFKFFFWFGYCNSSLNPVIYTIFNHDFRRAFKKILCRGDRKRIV

[14] = biological target: T4, Alpha-1D adrenergic receptor (Rattus norvegicus, UniProt P23944); test: Tested against adrenergic alpha-1 receptor radiolabeled with [3H]7-methoxyprazosin
T4 sequence (P23944 whole entry): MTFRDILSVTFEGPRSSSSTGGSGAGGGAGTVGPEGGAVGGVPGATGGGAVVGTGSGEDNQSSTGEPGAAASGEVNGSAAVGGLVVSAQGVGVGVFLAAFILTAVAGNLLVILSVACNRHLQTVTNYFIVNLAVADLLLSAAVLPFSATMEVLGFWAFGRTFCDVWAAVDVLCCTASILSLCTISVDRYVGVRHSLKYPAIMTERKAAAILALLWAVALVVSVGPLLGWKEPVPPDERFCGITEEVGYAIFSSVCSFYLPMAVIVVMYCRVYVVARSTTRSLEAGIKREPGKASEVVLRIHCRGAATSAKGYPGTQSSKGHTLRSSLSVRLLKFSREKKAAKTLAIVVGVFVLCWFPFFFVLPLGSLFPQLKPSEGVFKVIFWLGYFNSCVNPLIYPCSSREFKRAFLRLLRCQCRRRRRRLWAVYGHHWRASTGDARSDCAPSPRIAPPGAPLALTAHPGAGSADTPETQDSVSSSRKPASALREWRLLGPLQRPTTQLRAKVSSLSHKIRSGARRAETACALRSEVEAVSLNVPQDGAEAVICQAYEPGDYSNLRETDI
Outline: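 α1-Adrenoceptor binding, radiolabelled with [³H]-7-methoxyprazosin.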

[15] = biological target: Beta-2 adrenergic receptor (Homo sapiens, UniProt P07550); test: Tested against Beta-2 adrenergic receptor
Chain of Beta-2 adrenergic receptor (P07550 whole entry): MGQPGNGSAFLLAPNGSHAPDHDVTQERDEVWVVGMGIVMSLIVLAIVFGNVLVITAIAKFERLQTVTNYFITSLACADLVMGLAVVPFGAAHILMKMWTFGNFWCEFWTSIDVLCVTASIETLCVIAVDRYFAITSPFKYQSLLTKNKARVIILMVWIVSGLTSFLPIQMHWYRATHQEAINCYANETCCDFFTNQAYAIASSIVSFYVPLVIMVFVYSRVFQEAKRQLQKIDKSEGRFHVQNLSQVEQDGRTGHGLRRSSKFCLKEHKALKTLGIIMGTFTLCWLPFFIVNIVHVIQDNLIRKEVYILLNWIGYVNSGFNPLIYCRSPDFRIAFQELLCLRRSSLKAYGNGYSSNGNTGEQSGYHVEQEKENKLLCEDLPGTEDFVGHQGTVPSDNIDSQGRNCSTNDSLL

[16] = biological target: D(1A) dopamine receptor (Mus musculus, UniProt Q61616); test: Tested against dopamine receptor D1
Chain of D(1A) dopamine receptor (Q61616 whole entry): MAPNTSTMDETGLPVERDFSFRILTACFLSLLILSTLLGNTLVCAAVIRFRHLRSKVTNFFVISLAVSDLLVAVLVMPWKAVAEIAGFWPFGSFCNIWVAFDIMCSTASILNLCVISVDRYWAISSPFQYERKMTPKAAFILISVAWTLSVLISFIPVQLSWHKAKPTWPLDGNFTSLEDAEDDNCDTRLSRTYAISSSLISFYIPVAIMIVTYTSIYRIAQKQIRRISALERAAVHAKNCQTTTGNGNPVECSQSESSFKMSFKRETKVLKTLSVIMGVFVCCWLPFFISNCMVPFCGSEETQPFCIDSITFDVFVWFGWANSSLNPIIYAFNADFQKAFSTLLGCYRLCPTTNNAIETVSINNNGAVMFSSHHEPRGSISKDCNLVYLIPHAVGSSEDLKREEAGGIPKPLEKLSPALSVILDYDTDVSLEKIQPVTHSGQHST

[17] = biological target: D(3) dopamine receptor (Homo sapiens, UniProt P35462); test: Tested against dopamine receptor D3 using cloned human receptor expressed in CHO cells radiolabeled with [125I]iodosulpiride; format: cell-based
Chain of D(3) dopamine receptor (P35462 whole entry): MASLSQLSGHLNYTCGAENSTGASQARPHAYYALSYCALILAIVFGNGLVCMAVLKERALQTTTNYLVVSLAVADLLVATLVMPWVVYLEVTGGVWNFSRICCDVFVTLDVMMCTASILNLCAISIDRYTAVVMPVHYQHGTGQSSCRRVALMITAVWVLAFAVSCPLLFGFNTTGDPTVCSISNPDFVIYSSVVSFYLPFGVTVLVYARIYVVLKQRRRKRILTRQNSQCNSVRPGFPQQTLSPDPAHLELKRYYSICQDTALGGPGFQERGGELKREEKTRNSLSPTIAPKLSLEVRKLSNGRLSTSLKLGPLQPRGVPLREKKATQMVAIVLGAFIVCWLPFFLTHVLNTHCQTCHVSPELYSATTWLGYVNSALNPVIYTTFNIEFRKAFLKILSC
Outline: (§1)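 Competition binding on cloned human D2 or D3 receptors expressed in CHO cells, radiolabelled with [¹²⁵I]iodosulpride.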

[18] = biological target: D(2) dopamine receptor (Homo sapiens, UniProt P14416); test: Tested against dopamine receptor D2 using cloned human receptor expressed in CHO cells radiolabeled with [125I]iodosulpiride; format: cell-based; outline: as §1
Chain of D(2) dopamine receptor (P14416 whole entry): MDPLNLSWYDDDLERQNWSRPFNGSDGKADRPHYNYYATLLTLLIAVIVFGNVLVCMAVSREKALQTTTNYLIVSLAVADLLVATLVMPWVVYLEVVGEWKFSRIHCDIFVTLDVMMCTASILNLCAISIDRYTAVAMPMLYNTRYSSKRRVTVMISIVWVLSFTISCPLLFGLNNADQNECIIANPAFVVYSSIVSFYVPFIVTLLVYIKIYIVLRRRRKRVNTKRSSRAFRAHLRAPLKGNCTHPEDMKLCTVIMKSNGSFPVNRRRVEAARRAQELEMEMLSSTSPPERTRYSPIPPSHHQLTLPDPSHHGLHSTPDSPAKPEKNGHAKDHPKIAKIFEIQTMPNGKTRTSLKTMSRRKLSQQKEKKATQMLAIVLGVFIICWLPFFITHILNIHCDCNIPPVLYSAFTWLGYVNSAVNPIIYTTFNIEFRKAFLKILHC

[19] = biological target: Beta-1 adrenergic receptor (Homo sapiens, UniProt P08588); test: Tested against Beta-1 adrenergic receptor
Chain of Beta-1 adrenergic receptor (P08588 whole entry): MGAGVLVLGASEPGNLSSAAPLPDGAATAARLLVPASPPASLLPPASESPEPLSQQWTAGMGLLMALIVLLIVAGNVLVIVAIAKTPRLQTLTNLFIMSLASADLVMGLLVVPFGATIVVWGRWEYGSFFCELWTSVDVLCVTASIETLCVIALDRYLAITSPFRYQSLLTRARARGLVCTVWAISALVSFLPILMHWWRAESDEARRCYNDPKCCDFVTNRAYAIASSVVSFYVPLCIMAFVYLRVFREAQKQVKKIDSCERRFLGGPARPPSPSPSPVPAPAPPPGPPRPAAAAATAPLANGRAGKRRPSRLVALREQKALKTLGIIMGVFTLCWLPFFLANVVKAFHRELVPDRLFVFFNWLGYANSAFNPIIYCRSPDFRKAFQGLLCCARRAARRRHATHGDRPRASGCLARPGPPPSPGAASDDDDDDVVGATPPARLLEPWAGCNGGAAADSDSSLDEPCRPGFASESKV

Compound `CCCCN1CCC(COC(=O)c2cccc3c2OCO3)CC1` has an IC50 [1] of 63.1 nM.

With `CCCCN1CCC(COC(=O)c2cccc3c2OCCCO3)CC1` the IC50 [1] was 50.1 nM.

`CCCCN1CCC(COC(=O)c2cccc3c2OCCO3)CC1` showed an IC50 [1] of 6.31 nM.

Compound `CCCCN1CCC(COC(=O)c2cc(Cl)c(N)c3c2OCCO3)CC1` has a Ki [2] greater than 10000 nM, a Ki [3] greater than 1000 nM and a Ki [4] greater than 1000 nM. For the same compound, the Ki [5] was greater than 10000 nM, the “Log Ki” value [6] was -6.6 and the “Log Ki” value [7] was -6.7. The Ki [8] was 126 nM, the Ki [9] was 79.4 nM and the logP [10] was 4.86. For the same compound, the pA2 [11] was 10.8, the pKa [12] was 10.4 and the Ki [13] was greater than 1000 nM. It also gave a Ki [14] greater than 1000 nM, a Ki [15] greater than 1000 nM and a Ki [16] greater than 1000 nM. For the same compound, the Ki [17] was greater than 1000 nM, the Ki [18] was greater than 10000 nM and the IC50 [1] was 0.1 nM. It also gave a Ki [19] greater than 1000 nM.

Work on `CCN(CC)CCOC(=O)c1cc(Cl)c(N)cc1OC` yielded an IC50 [1] of 251 nM.

Work on `CN1[C@@H]2CC[C@H]1C[C@@H](OC(=O)c1c[nH]c3ccccc13)C2` [TROPISETRON] yielded an IC50 [1] of 3160 nM.

With `CCCCN1CCC(COC(=O)c2cc(Cl)c(N)cc2OC)CC1` the IC50 [1] was 1 nM.

For `CCCCN1CCC(CNC(=O)c2cc(Cl)c(N)cc2OC)CC1`, the IC50 [1] was 10 nM.
